# In ChEMBL document CHEMBL3272346, “Vinyl ethers of choline and congeners” (1976):
# Calls of active or inactive are those of the source. The calls are words filed in the database; no cut-off is given here.
# Tests used:
# Canis familiaris [1] = assay: Increase in blood pressure in dog at 0.2 mg/kg; assay type: functional, organism-based; parameters: dose 0.2 mg/kg; settings: Canis lupus familiaris
# Outline: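 Dogs anesthetized with barbital sodium (250 mg/kg) and pretreated with atropine sulfate (0.5 mg/kg). Agents given rapidly into the right femoral vein in randomized order. Left femoral arterial pressure recorded by transducer. Pressor responses were also tested after intravenous hexamethonium bromide pretreatment (10 mg/kg). Potency is relative to acetylcholine, computed on molar cation amounts by Finney's method with 95% confidence intervals.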
# Canis familiaris [2] = assay: Decrease in blood pressure in dog at 1 to 4 ug/kg relative to acetylcholine
# Canis familiaris [3] = assay: Increase in blood pressure in atropine sulfate-pretreated anesthetized dog at 0.3 to 0.6 mg/kg relative to acetylcholine; assay type: functional, Canis lupus familiaris; settings: dose mg/kg 0.3-0.6
# Outline: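 Dogs were pretreated with atropine sulfate (0.5 mg/kg) and given compounds or acetylcholine at 0.3 and 0.6 mg/kg, rapidly into the right femoral vein in randomized order. Pressor responses were recorded from the left femoral artery by transducer. Relative potencies with 95% confidence intervals were calculated by Finney's method on molar cation amounts.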
# Cavia porcellus [4] = species on record: Cavia porcellus; assay: Agonist activity at muscarinic acetylcholine receptor in guinea pig ileum assessed as muscle contraction at 2.5 to 10 ng/ml relative to acetylcholine
# Canis familiaris [5] = assay: Increase in blood pressure in hexamethonium bromide-pretreated anesthetized dog at 0.3 to 0.6 mg/kg; assay type: functional, organism-based; settings: Canis lupus familiaris
# Outline: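 In atropine sulfate-pretreated (0.5 mg/kg) anesthetized dogs, compounds were given intravenously at 0.3 and 0.6 mg/kg. Femoral arterial pressor responses were measured after pretreatment with hexamethonium bromide, 10 mg/kg, given intravenously.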
# Cavia porcellus [6] = species on record: Cavia porcellus; assay: […] at muscarinic acetylcholine receptor in guinea pig ileum assessed as muscle contraction in presence of 0.2 mg/l atropine sulfate; assay type: tissue-based
# Outline: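 Contractions of a guinea pig ileum segment (animals 300-600 g, tissue taken just before the ileocecal valve) were evoked by added drug. Atropine sulfate was present at 0.2 mg/l to test antagonism of the responses.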
# Canis familiaris [7] = assay: Increase in blood pressure in atropine sulfate-pretreated anesthetized dog at 2 mg/kg; assay type: functional, organism-based; parameters: dose 2 mg/kg; settings: Canis lupus familiaris
SMILES,Activity (Canis familiaris [1]),fold change (FC) (Canis familiaris [2]),fold change (FC) (Canis familiaris [3]),fold change (FC) (Cavia porcellus [4]),Activity (Canis familiaris [5]),Activity (Cavia porcellus [6]),Activity (Canis familiaris [7])
CN1C2CCC1CC(OC(=O)C(CO)c1ccccc1)C2 (centres undefined),Active,–,–,–,–,–,–
C=COCC[N+](C)(C)C.[I-],–,1.13,1.93,0.09,inactive,inactive,–
CCOC(C)C[N+](C)(C)C.[I-] (racemic),–,0.64,–,0.03,–,inactive,inactive
CCOCC[N+](C)(C)C.[I-],–,1.03,0.9,0.15,inactive,inactive,–
C=COC(C)C[N+](C)(C)C.[I-] (racemic),–,0.74,–,0.02,–,inactive,inactive
CCOCC(C)[N+](C)(C)C.[I-] (racemic),–,0.08,1.13,0.003,inactive,inactive,–
C=COCC(C)[N+](C)(C)C.[I-] (racemic),–,0.06,3.74,0.001,inactive,inactive,–
